Source: paper PMC2855869 (Chemmedchem, 2009)

Columns and labels:
[1] = target: Recombinant TryR from T. brucei (Trypanosoma brucei brucei, UniProt P39051); assay: DTNB-coupled colourimetric TryR screening/potency assay; type: biochemical
TryR = TryR (Trypanosoma brucei brucei, UniProt P39051); assay: Mode of inhibition studies on TryR; type: biochemical; details: for Inhibitor constants Ki′: T[S]2 varied, mixed inhibition, second constant; for Mode of inhibiton: TryR, global nonlinear fit of 1/v vs 1/[S] data
Outline: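 TryR with 150 μm NADPH, 50 μm DTNB, 20 mU/mL enzyme in 40 mm HEPES, 1 mm EDTA, pH 7.4. Three test-compound levels plus an inhibitor-free row. Started with T[S]2 over 12 points, 500 to 5.8 μm. NADPH was also varied at fixed T[S]2. Rates from linear A412 rise, inspected as 1/v vs 1/[S], then globally fitted to competitive, mixed or uncompetitive equations.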

[2] = target: T1, human glutathione reductase (Homo sapiens, UniProt P00390); assay: Glutathione reductase; type: biochemical
T1 sequence (P00390 44-522): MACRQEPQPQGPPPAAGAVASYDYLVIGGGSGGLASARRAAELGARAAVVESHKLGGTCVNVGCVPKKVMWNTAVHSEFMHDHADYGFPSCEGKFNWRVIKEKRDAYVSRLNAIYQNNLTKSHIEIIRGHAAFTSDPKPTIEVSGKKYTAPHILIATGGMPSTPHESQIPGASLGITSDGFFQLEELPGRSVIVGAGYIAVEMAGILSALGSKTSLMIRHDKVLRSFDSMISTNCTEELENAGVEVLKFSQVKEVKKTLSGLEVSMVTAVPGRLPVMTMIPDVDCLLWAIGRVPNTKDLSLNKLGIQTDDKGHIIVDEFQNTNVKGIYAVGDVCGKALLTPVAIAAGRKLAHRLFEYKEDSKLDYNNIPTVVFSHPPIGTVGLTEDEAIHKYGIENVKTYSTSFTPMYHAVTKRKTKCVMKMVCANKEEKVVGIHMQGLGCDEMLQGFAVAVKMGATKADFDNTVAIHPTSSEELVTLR

[3] = tested on: bloodstream form T. brucei brucei single marker; assay: Trypanosome growth assay; type: cell-based; details: Trypanosoma brucei, 73 h, read-out: EC50 Parasite
Outline: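 Bloodstream-form T. b. brucei single marker in HMI9-T with 10% FCS, 2000 cells/well, added to plates pre-stamped with test compound; media-only column as blank. Ten points from 15 μm to 0.5 nm or 50 μm to 2 nm; final DMSO 0.5%. Incubated 69 h at 37°C, 5% CO2, then resazurin (final 50 μm) for 4 h; fluorescence at ex 528/em 590 nm.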

Sequence of Recombinant TryR from T. brucei (P39051 whole entry): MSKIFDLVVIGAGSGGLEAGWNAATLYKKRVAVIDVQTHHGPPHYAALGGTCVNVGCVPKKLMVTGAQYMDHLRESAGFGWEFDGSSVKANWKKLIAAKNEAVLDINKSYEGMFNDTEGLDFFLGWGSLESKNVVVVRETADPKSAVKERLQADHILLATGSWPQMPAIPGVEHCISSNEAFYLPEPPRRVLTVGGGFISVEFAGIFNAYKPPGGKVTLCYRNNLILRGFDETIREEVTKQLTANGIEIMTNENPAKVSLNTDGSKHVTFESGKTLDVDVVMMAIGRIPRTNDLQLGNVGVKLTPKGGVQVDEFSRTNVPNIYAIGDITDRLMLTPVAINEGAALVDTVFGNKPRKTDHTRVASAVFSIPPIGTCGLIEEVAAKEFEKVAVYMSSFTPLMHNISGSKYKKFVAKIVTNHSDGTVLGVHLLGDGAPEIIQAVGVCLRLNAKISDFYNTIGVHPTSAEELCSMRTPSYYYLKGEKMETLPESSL
Sequence of TryR (P39051 whole entry): as above

SMILES	IC50 [1]	Ki (TryR)	Inhibitor constants Ki′ (TryR)	Mode of inhibiton (TryR)	IC50 [2]	EC50 [3]
Cc1ccc(-c2cc(C(=O)NCc3ccccn3)c3cc(Br)ccc3n2)o1 [Compound 5, 6-Bromo-2-(5-methylfuran-2-yl)-N-(pyridin-2-ylmethyl)quinoline-4-carboxamide]	4.7 µM	2 ± 0.1 µM	3.0 ± 0.2 µM	linear mixed	33.4 µM	18.7 µM
Cc1ccc(-c2cc(C(=O)NCCN(C)C)c3cc(Cl)ccc3n2)o1 [Compound 8, 6-Chloro-N-(2-(dimethylamino)ethyl)-2-(5-methylfuran-2-yl)quinoline-4-carboxamide]	3.1 µM	–	–	–	–	–
Cc1ccc(-c2cc(C(=O)NCCN(C)C)c3cccc(Br)c3n2)o1 [Compound 10, 8-Bromo-N-(2-(dimethylamino)ethyl)-2-(5-methylfuran-2-yl)quinoline-4-carboxamide]	5.8 µM	–	–	–	–	19.2 µM
Cc1ccc(-c2cc(C(=O)NCc3ccccn3)c3ccccc3n2)o1 [Compound 11, 2-(5-Methylfuran-2-yl)-N-(pyridin-2-ylmethyl)quinoline-4-carboxamide]	12.1 µM	–	–	–	–	–
Cc1ccc(-c2cc(C(=O)NCCN(C)C)c3ccccc3n2)o1 [Compound 12, N-(2-(Dimethylamino)ethyl)-2-(5-methylfuran-2-yl)quinoline-4-carboxamide]	14.4 µM	–	–	–	–	32.1 µM
Cc1ccc(-c2cc(C(=O)NCc3ccccc3)c3cc(Br)ccc3n2)o1 [Compound 15, N-Benzyl-6-bromo-2-(5-methylfuran-2-yl)quinoline-4-carboxamide]	> 100 µM	–	–	–	–	–
CN(C)CCNC(=O)c1cc(-c2ccco2)nc2ccc(Br)cc12 [Compound 20, 6-Bromo-N-(2-(dimethylamino)ethyl)-2-(furan-2-yl)quinoline-4-carboxamide]	32.4 µM	–	–	–	–	–
Cc1ccc(-c2cc(C(=O)NCCN(C)C)c3cc(Br)ccc3n2)s1 [Compound 22, 6-Bromo-N-(2-(dimethylamino)ethyl)-2-(5-methylthiophen-2-yl)quinoline-4-carboxamide]	> 100 µM	–	–	–	–	–
Cc1ccc(-c2cc(C(=O)NCCN(C)C)c3cc(F)ccc3n2)o1 [Compound 26, N-(2-(dimethylamino)ethyl)-6-fluoro-2-(5-methylfuran-2-yl)quinoline-4-carboxamide]	> 100 µM	–	–	–	–	–

The next lines start with results.

IC50 [1]	Ki (TryR)	Inhibitor constants Ki′ (TryR)	Mode of inhibiton (TryR)	IC50 [2]	SMILES	EC50 [3]
1.7 µM	1.6 ± 0.2 µM	3.2 ± 0.3 µM	linear mixed	> 100 µM	Cc1ccc(-c2cc(C(=O)NCCN(C)C)c3cc(Br)ccc3n2)o1 [Compound 1, 6-Bromo-N-(2-(dimethylamino)ethyl)-2-(5-methylfuran-2-yl)quinoline-4-carboxamide]	10.3 µM
1.1 µM	–	–	–	–	CNCCNC(=O)c1cc(-c2ccc(C)o2)nc2ccc(Br)cc12 [Compound 2, 6-Bromo-N-(2-(methylamino)ethyl)-2-(5-methylfuran-2-yl)quinoline-4-carboxamide]	6 µM
1.2 µM	–	–	–	–	Cc1ccc(-c2cc(C(=O)NCC[N+](C)(C)C)c3cc(Br)ccc3n2)o1 [Compound 3, 6-Bromo-N,N,N-trimethyl-2-(2-(5-methylfuran-2-yl)quinoline-4-carboxamido)ethanaminium iodide]	> 50 µM
4.2 µM	3 ± 0.2 µM	4.3 ± 0.3 µM	linear mixed	74.2 µM	Cc1ccc(-c2cc(C(=O)NCCN3CCOCC3)c3cc(Br)ccc3n2)o1 [Compound 4, 6-Bromo-2-(5-methylfuran-2-yl)-N-(2-morpholinoethyl)quinoline-4-carboxamide]	25.6 µM
5.7 µM	–	–	–	–	Cc1ccc(-c2cc(C(=O)NCCN(C)C)c3ccc(Br)cc3n2)o1 [Compound 9, 7-Bromo-N-(2-(dimethylamino)ethyl)-2-(5-methylfuran-2-yl)quinoline-4-carboxamide]	–
> 100 µM	–	–	–	–	Cc1ccc(-c2cc(C(=O)NCCc3ccccc3)c3cc(Br)ccc3n2)o1 [Compound 25, 6-bromo-2-(5-methylfuran-2-yl)-N-phenethylquinoline-4-carboxamide]	–
